Activity calls are given as the source filed them. No cut-off for these calls is given here.
Assays:
[1] = Lipophilicity of the compound using 65% methanol in water at 1 mg/ml by RT-TLC analysis; type: physicochemical; settings: buffer
Outline: (§1)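 Reversed-phase TLC with a methanol–water mobile phase at the stated methanol content (v/v). Compounds were spotted from 1 mg/mL methanol solutions after 1 h chamber saturation and located under UV light. Rf was measured and RM = log(1/Rf − 1) calculated.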

[2] = Lipophilicity of the compound using 95% methanol in water at 1 mg/ml by RT-TLC analysis; type: physicochemical; settings: buffer; outline: as §1
[3] = Lipophilicity of the compound at 1 mg/ml by RT-TLC analysis relative to 0% methanol; type: physicochemical; settings: methanol/water
Outline: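 Reversed-phase TLC used methanol–water mobile phases of 95–65% methanol. Compounds were applied from 1 mg/mL methanol solutions after 1 h chamber saturation, with UV detection. RM = log(1/Rf − 1) was calculated at each methanol level and extrapolated linearly (RM = RM0 + bC) to 0% methanol to give RM0.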

Mus musculus [4] = test: Anticonvulsant activity in albino Carworth Farms No.1 mouse assessed as protection against subcutaneous dosed pentetrazol-induced seizures at 100 mg/kg, ip after 4 hrs; type: functional, organism-based
Outline: (§2)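 Mouse i.p. screen in Carworth Farms No.1 albino mice at 30, 100 or 300 mg/kg in 0.5% methylcellulose. Testing was at 0.5 and 4 h after injection, by maximal electroshock or by subcutaneous pentetrazol challenge. Scoring was number protected / number used.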

Mus musculus [5] = test: Anticonvulsant activity in albino Carworth Farms No.1 mouse assessed as protection against maximal electroshock-induced seizures at 30 mg/kg, ip after 0.5 hrs; type: functional, organism-based; outline: as §2
Mus musculus [6] = test: Anticonvulsant activity in albino Carworth Farms No.1 mouse assessed as protection against maximal electroshock-induced seizures at 300 mg/kg, ip after 0.5 hrs; type: functional, organism-based; outline: as §2
[7] = Lipophilicity of the compound using 75% methanol in water at 1 mg/ml by RT-TLC analysis; type: physicochemical; settings: buffer; outline: as §1
Mus musculus [8] = test: Neurotoxicity in albino Carworth Farms No.1 mouse at 30 mg/kg, ip after 0.5 hrs by rotarod test; type: toxicity, organism-based; settings: in vivo
Outline: (§3)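 Mice (albino Carworth Farms No.1) were dosed i.p. at 30, 100 or 300 mg/kg in 0.5% methylcellulose. They were tested 0.5 and 4 h later on a 1-inch knurled rod rotating at 6 rpm. Neurotoxicity was scored if a mouse could not stay on the rod for at least 1 min in each of three trials. Results are given as animals toxic/animals tested, with deaths noted.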

Mus musculus [9] = test: Neurotoxicity in albino Carworth Farms No.1 mouse at 100 mg/kg, ip after 0.5 hrs by rotarod test; type: toxicity, organism-based; settings: in vivo; outline: as §3
Mus musculus [10] = test: Anticonvulsant activity in albino Carworth Farms No.1 mouse assessed as protection against subcutaneous dosed pentetrazol-induced seizures at 300 mg/kg, ip after 4 hrs; type: functional, organism-based; outline: as §2
[11] = Lipophilicity of the compound using 90% methanol in water at 1 mg/ml by RT-TLC analysis; type: physicochemical; settings: buffer; outline: as §1
Mus musculus [12] = test: Anticonvulsant activity in albino Carworth Farms No.1 mouse assessed as protection against maximal electroshock-induced seizures at 100 mg/kg, ip after 4 hrs; type: functional, organism-based; outline: as §2
Mus musculus [13] = test: Anticonvulsant activity in albino Carworth Farms No.1 mouse assessed as protection against maximal electroshock-induced seizures at 100 mg/kg, ip after 0.5 hrs; type: functional, organism-based; outline: as §2
Mus musculus [14] = test: Anticonvulsant activity in albino Carworth Farms No.1 mouse assessed as protection against subcutaneous dosed pentetrazol-induced seizures at 300 mg/kg, ip after 0.5 hrs; type: functional, organism-based; outline: as §2
Mus musculus [15] = test: Neurotoxicity in albino Carworth Farms No.1 mouse at 300 mg/kg, ip after 0.5 hrs by rotarod test; type: toxicity, organism-based; settings: in vivo; outline: as §3
Mus musculus [16] = test: Anticonvulsant activity in albino Carworth Farms No.1 mouse assessed as protection against subcutaneous dosed pentetrazol-induced seizures at 30 mg/kg, ip after 0.5 hrs; type: functional, organism-based; outline: as §2
Mus musculus [17] = test: Anticonvulsant activity in albino Carworth Farms No.1 mouse assessed as protection against subcutaneous dosed pentetrazol-induced seizures at 100 mg/kg, ip after 0.5 hrs; type: functional, organism-based; outline: as §2
[18] = Lipophilicity of the compound using 85% methanol in water at 1 mg/ml by RT-TLC analysis; type: physicochemical; settings: buffer; outline: as §1
Mus musculus [19] = test: Anticonvulsant activity in albino Carworth Farms No.1 mouse assessed as protection against maximal electroshock-induced seizures at 30 mg/kg, ip after 4 hrs; type: functional, organism-based; outline: as §2
Mus musculus [20] = test: Anticonvulsant activity in albino Carworth Farms No.1 mouse assessed as protection against subcutaneous dosed pentetrazol-induced seizures at 30 mg/kg, ip after 4 hrs; type: functional, organism-based; outline: as §2
Mus musculus [21] = test: Anticonvulsant activity in albino Carworth Farms No.1 mouse assessed as protection against maximal electroshock-induced seizures at 300 mg/kg, ip after 4 hrs; type: functional, organism-based; outline: as §2
Mus musculus [22] = test: Neurotoxicity in albino Carworth Farms No.1 mouse at 300 mg/kg, ip after 4 hrs by rotarod test; type: toxicity, organism-based; settings: in vivo; outline: as §3
Mus musculus [23] = test: Neurotoxicity in albino Carworth Farms No.1 mouse at 30 mg/kg, ip after 4 hrs by rotarod test; type: toxicity, organism-based; settings: in vivo; outline: as §3
Mus musculus [24] = test: Neurotoxicity in albino Carworth Farms No.1 mouse at 100 mg/kg, ip after 4 hrs by rotarod test; type: toxicity, organism-based; settings: in vivo; outline: as §3

Rm [1] | Rm [2] | Rm [3] | Rm [7] | Rm [11] | Rm [18] | SMILES | Activity (Mus musculus [4]) | Activity (Mus musculus [5]) | Activity (Mus musculus [6]) | Activity (Mus musculus [8]) | Activity (Mus musculus [9]) | Activity (Mus musculus [10]) | Activity (Mus musculus [12]) | Activity (Mus musculus [13]) | Activity (Mus musculus [14]) | Activity (Mus musculus [15]) | Activity (Mus musculus [16]) | Activity (Mus musculus [17]) | Activity (Mus musculus [19]) | Activity (Mus musculus [20]) | further results
0.29 | -0.58 | 2.118 | -0.05 | -0.43 | -0.14 | CCC(COC(C)=O)NC(=O)/C=C/c1ccccc1 (centres undefined) | inactive | inactive | inactive | Non-toxic | Non-toxic | inactive | inactive | inactive | inactive | Non-toxic | inactive | inactive | inactive | inactive | Activity (Mus musculus [21]): inactive
0.05 | -0.63 | 1.478 | -0.21 | -0.52 | -0.33 | CC(=O)CNC(=O)/C=C/c1ccccc1 | inactive | inactive | Active | Non-toxic | Non-toxic | inactive | inactive | inactive | inactive | Non-toxic | inactive | inactive | inactive | inactive | Activity (Mus musculus [22]): Non-toxic; Activity (Mus musculus [23]): Non-toxic; Activity (Mus musculus [21]): inactive; Activity (Mus musculus [24]): Non-toxic
0.29 | -0.63 | 2.151 | -0.14 | -0.5 | -0.25 | CC(C)(CO)NC(=O)/C=C/c1ccccc1 | inactive | inactive | Active | Non-toxic | Non-toxic | inactive | inactive | inactive | Active | Non-toxic | inactive | inactive | inactive | inactive | Activity (Mus musculus [22]): Non-toxic; Activity (Mus musculus [23]): Non-toxic; Activity (Mus musculus [21]): inactive; Activity (Mus musculus [24]): Non-toxic

From ChEMBL document CHEMBL3739352, “Anticonvulsant activity, crystal structures, and preliminary safety evaluation of N-trans-cinnamoyl derivatives of selected (un)modified aminoalkanols” (Eur J Med Chem, 2016)
